The test system of experiment [1] is Aldehyde reductase AKR1A1 (Rattus norvegicus). Briefly: Inhibition of Wistar rat kidney aldehyde reductase-1 using D-glucuronate as substrate assessed as oxidation of NADPH at 10 uM preincubated for 10 mins followed by substrate addition measured for 4 mins by spectrophotometric analysis relative to control.
For experiment [2], the target named is Aldo-keto reductase family 1 member B1 (Rattus norvegicus, UniProt P07943). In words: Inhibition of Wistar rat eye lens aldose reductase-2 using D-L glyceraldehyde as substrate assessed as oxidation of NADPH preincubated for 10 mins followed by substrate addition measured for 4 mins by spectrophotometric analysis.
For experiment [3], the target named is Aldo-keto reductase family 1 member B1 (Rattus norvegicus) (UniProt P07943). Briefly: Inhibition of Wistar rat eye lens aldose reductase-2 using D-L glyceraldehyde as substrate assessed as oxidation of NADPH at 10 uM preincubated for 10 mins followed by substrate addition measured for 4 mins by spectrophotometric analysis relative to control. The essentials:
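ALR2 was taken from Wistar rat lens homogenate. It was fractionated with ammonium sulfate (40% and 50% supernatants, then a 75% cut), dissolved in 0.05 M NaCl, dialyzed and stored at −20 °C. The 1 mL assay ran at 30 °C with 0.10 mM NADPH solution, 0.1 M sodium phosphate pH 6.2 and D,L-glyceraldehyde substrate. Compounds were in DMSO diluted with water, 10^-5 M final, with a substrate-free blank rate subtracted.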

Regarding `O=C(O)Cn1c(=O)c(/C=C/c2ccccc2)nc2ccccc21`, the inhibition – broadly, the share of the control response that was lost under treatment – in experiment [1] was determined as 32%. Further, the IC50 (usually the midpoint of a concentration-inhibition curve) in experiment [2] stood at 0.82 µM.
On to `O=C(O)Cn1c(=O)c(CCc2ccccc2)nc2ccccc21`, for which, in experiment [1], the inhibition is 22%. Further, the concentration for half-maximal inhibition (IC50) in experiment [2] was found to be 0.143 µM.
With `O=c1c(-c2csc3ccccc23)nc2ccccc2n1Cc1ccc([N+](=O)[O-])cc1`, the inhibition in experiment [3] was determined as 32%.
As to `CC(C)(C)NC(=O)/C=C/c1nc2ccccc2n(Cc2ccc([N+](=O)[O-])cc2)c1=O`, the inhibition in experiment [3] was determined as 36.2%.
The same measure, in the same setting: the figure for `O=c1c(/C=C/c2ccc(F)cc2)nc2ccccc2n1Cc1ccc([N+](=O)[O-])cc1` is 24%.
As to `O=C(O)Cn1c(=O)c(/C=C/c2ccccc2)nc2ccc(Cl)cc21`, the inhibition in experiment [1] turned out to be 35%. In addition, the IC50 in experiment [2] was determined as 3.88 µM.
On the same counts, the results for `COc1ccc(N2CCN(c3nc4ccccc4n(CC(=O)O)c3=O)CC2)cc1` are 48% and 7.53 µM.
On to `CC(C)(C)NC(=O)/C=C/c1nc2ccccc2n(CC(=O)O)c1=O`, for which, in experiment [1], the inhibition is 25%. Also, the concentration for half-maximal inhibition (IC50) in experiment [2] worked out at 1.86 µM.
For `O=C(O)Cn1c(=O)c(Nc2ccc(F)cc2F)nc2cc([N+](=O)[O-])ccc21` the same measures were 41% and 0.283 µM.
As for `O=c1c(N2CCN(c3cnccn3)CC2)nc2ccccc2n1Cc1ccc([N+](=O)[O-])cc1`, in experiment [3], the inhibition was determined as 24%.
As for `COc1ccc(N2CCN(c3nc4ccccc4n(Cc4ccc([N+](=O)[O-])cc4)c3=O)CC2)cc1`, the inhibition in experiment [3] amounted to 26%.
For the compound `O=C(O)Cn1c(=O)c(/C=C/c2ccc(F)cc2)nc2ccccc21`, in experiment [1], the inhibition worked out at 47%. The IC50 in experiment [2] came to 1.43 µM.
For `O=C(O)Cn1c(=O)c(CCc2ccc(F)cc2)nc2ccccc21` the same measures were 40% and 1.14 µM.
On the same counts, the results for `O=C(O)Cn1c(=O)c(/C=C/c2ccc(F)cc2)nc2cc(Cl)ccc21` are 25% and 0.66 µM.
In the case of `O=c1c(N2CCN(c3cccc(C(F)(F)F)c3)CC2)nc2ccccc2n1Cc1ccc([N+](=O)[O-])cc1`, in experiment [3], the inhibition is 42.9%.
The same measure, in the same setting: then `O=c1c(N2CCN(CCN3CCOCC3)CC2)nc2ccccc2n1Cc1ccc([N+](=O)[O-])cc1`, with 23%.
On to `O=C(O)Cn1c(=O)c(/C=C/c2ccc(F)cc2)nc2cc([N+](=O)[O-])ccc21`, for which, in experiment [1], the inhibition was 25%. Moreover, in experiment [2], the half-inhibitory concentration (IC50) is 0.362 µM.
As to `O=c1c(/C=C/c2ccccc2)nc2ccccc2n1Cc1ccc([N+](=O)[O-])cc1`, the inhibition in experiment [3] is 30%.

The values are drawn from ChEMBL document CHEMBL3259520, “Structure-activity relationships studies of quinoxalinone derivatives as aldose reductase inhibitors” (Eur J Med Chem, 2014).
